Measurements as given in ChEMBL document CHEMBL3864165, “Design, synthesis, and AChE inhibitory activity of new benzothiazole-piperazines” (Bioorg Med Chem Lett, 2016).

How the values were obtained:
[1] = biological target: Acetylcholinesterase (Electrophorus electricus) (UniProt O42275); experiment: Inhibition of electric eel AChE at 10^-6 M preincubated for 15 mins followed by acetylthiocholine iodide substrate addition measured for 5 mins by Ellman's spectrophotometric method relative to control
[2] = biological target: Acetylcholinesterase (Electrophorus electricus) (UniProt O42275); experiment: Inhibition of electric eel AChE at 10^-7 M preincubated for 15 mins followed by acetylthiocholine iodide substrate addition measured for 5 mins by Ellman's spectrophotometric method relative to control
[3] = biological target: Acetylcholinesterase (Electrophorus electricus) (UniProt O42275); experiment: Inhibition of electric eel AChE at 10^-3 M preincubated for 15 mins followed by acetylthiocholine iodide substrate addition measured for 5 mins by Ellman's spectrophotometric method relative to control
[4] = biological target: Acetylcholinesterase (Electrophorus electricus) (UniProt O42275); experiment: Inhibition of electric eel AChE at 10^-4 M preincubated for 15 mins followed by acetylthiocholine iodide substrate addition measured for 5 mins by Ellman's spectrophotometric method relative to control
Acetylcholinesterase [5] = biological target: T1, Acetylcholinesterase (Electrophorus electricus, UniProt O42275); experiment: Inhibition of electric eel AChE preincubated for 15 mins followed by acetylthiocholine iodide substrate addition measured for 5 mins by Ellman's spectrophotometric method
Acetylcholinesterase [6] = biological target: T1, Acetylcholinesterase; experiment: Mixed-type inhibition of electric eel AChE preincubated for 15 mins followed by acetylthiocholine iodide substrate addition measured for 5 mins by Lineweaver-Burk plot analysis
In short: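 Substrate-velocity curves recorded with and without inhibitor, with initial velocities measured at acetylthiocholine (ATC) concentrations from 600 µM down to 18.75 µM. Data analysed as 1/V plots. Ki taken as the x-axis intercept of a secondary plot of 1/V versus inhibitor concentration.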

[7] = Cytotoxicity against mouse NIH/3T3 cells after 24 hrs by MTT assay; details: NIH/3T3 cells
[8] = Ratio of compound IC50 to donepezil IC50 for mouse NIH/3T3 cells; type: ADME, cell-based; details: read-out: Ratio IC50
Salmonella typhimurium [9] = experiment: Genotoxicity in Salmonella typhimurium TA98 assessed as increase in number of revertants at 0.156 mg/ml in presence of aroclor-1254-induced Sprague-Dawley rat liver S9 fraction by Ames-MPF assay relative to control; type: toxicity, organism-based; details: salmonella enterica subsp. enterica serovar typhimurium
In short: (§1)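 Ames MPF microplate fluctuation format, run with and without S9 metabolic activation. The read-out is the count of positive (revertant) wells. A run is accepted only when positive controls give more than 25 positive wells and negative controls give fewer than eight.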

Salmonella typhimurium [10] = experiment: Genotoxicity in Salmonella typhimurium TA98 assessed as increase in number of revertants at 0.3125 mg/ml in presence of aroclor-1254-induced Sprague-Dawley rat liver S9 fraction by Ames-MPF assay relative to control; type: toxicity, organism-based; details: salmonella enterica subsp. enterica serovar typhimurium; in short: as §1
Salmonella typhimurium [11] = experiment: Genotoxicity in Salmonella typhimurium TA98 assessed as increase in number of revertants at 0.625 mg/ml in presence of aroclor-1254-induced Sprague-Dawley rat liver S9 fraction by Ames-MPF assay relative to control; type: toxicity, organism-based; details: salmonella enterica subsp. enterica serovar typhimurium; in short: as §1
Salmonella typhimurium [12] = experiment: Genotoxicity in Salmonella typhimurium TA98 assessed as increase in number of revertants at 1.25 mg/ml in presence of aroclor-1254-induced Sprague-Dawley rat liver S9 fraction by Ames-MPF assay relative to control; type: toxicity, organism-based; details: salmonella enterica subsp. enterica serovar typhimurium; in short: as §1
Salmonella typhimurium [13] = experiment: Genotoxicity in Salmonella typhimurium TA98 assessed as increase in number of revertants at 2.5 mg/ml in presence of aroclor-1254-induced Sprague-Dawley rat liver S9 fraction by Ames-MPF assay relative to control; type: toxicity, organism-based; details: salmonella enterica subsp. enterica serovar typhimurium; in short: as §1
Salmonella typhimurium [14] = experiment: Genotoxicity in Salmonella typhimurium TA98 assessed as increase in number of revertants at 5 mg/ml in presence of aroclor-1254-induced Sprague-Dawley rat liver S9 fraction by Ames-MPF assay relative to control; type: toxicity, organism-based; details: salmonella enterica subsp. enterica serovar typhimurium; in short: as §1
Salmonella typhimurium [15] = experiment: Genotoxicity in Salmonella typhimurium TA98 assessed as increase in number of revertants at 0.156 mg/ml in absence of aroclor-1254-induced Sprague-Dawley rat liver S9 fraction by Ames-MPF assay relative to control; type: toxicity, organism-based; details: salmonella enterica subsp. enterica serovar typhimurium; in short: as §1
Salmonella typhimurium [16] = experiment: Genotoxicity in Salmonella typhimurium TA98 assessed as increase in number of revertants at 0.3125 mg/ml in absence of aroclor-1254-induced Sprague-Dawley rat liver S9 fraction by Ames-MPF assay relative to control; type: toxicity, organism-based; details: salmonella enterica subsp. enterica serovar typhimurium; in short: as §1
Salmonella typhimurium [17] = experiment: Genotoxicity in Salmonella typhimurium TA98 assessed as increase in number of revertants at 0.625 mg/ml in absence of aroclor-1254-induced Sprague-Dawley rat liver S9 fraction by Ames-MPF assay relative to control; type: toxicity, organism-based; details: salmonella enterica subsp. enterica serovar typhimurium; in short: as §1
Salmonella typhimurium [18] = experiment: Genotoxicity in Salmonella typhimurium TA98 assessed as increase in number of revertants at 1.25 mg/ml in absence of aroclor-1254-induced Sprague-Dawley rat liver S9 fraction by Ames-MPF assay relative to control; type: toxicity, organism-based; details: salmonella enterica subsp. enterica serovar typhimurium; in short: as §1
Salmonella typhimurium [19] = experiment: Genotoxicity in Salmonella typhimurium TA98 assessed as increase in number of revertants at 2.5 mg/ml in absence of aroclor-1254-induced Sprague-Dawley rat liver S9 fraction by Ames-MPF assay relative to control; type: toxicity, organism-based; details: salmonella enterica subsp. enterica serovar typhimurium; in short: as §1
Salmonella typhimurium [20] = experiment: Genotoxicity in Salmonella typhimurium TA98 assessed as increase in number of revertants at 5 mg/ml in absence of aroclor-1254-induced Sprague-Dawley rat liver S9 fraction by Ames-MPF assay relative to control; type: toxicity, organism-based; details: salmonella enterica subsp. enterica serovar typhimurium; in short: as §1
Salmonella typhimurium [21] = experiment: Genotoxicity in Salmonella typhimurium TA100 assessed as increase in number of revertants at 0.156 mg/ml in presence of aroclor-1254-induced Sprague-Dawley rat liver S9 fraction by Ames-MPF assay relative to control; type: toxicity, organism-based; details: salmonella enterica subsp. enterica serovar typhimurium; in short: as §1
Salmonella typhimurium [22] = experiment: Genotoxicity in Salmonella typhimurium TA100 assessed as increase in number of revertants at 0.3125 mg/ml in presence of aroclor-1254-induced Sprague-Dawley rat liver S9 fraction by Ames-MPF assay relative to control; type: toxicity, organism-based; details: salmonella enterica subsp. enterica serovar typhimurium; in short: as §1
Salmonella typhimurium [23] = experiment: Genotoxicity in Salmonella typhimurium TA100 assessed as increase in number of revertants at 0.625 mg/ml in presence of aroclor-1254-induced Sprague-Dawley rat liver S9 fraction by Ames-MPF assay relative to control; type: toxicity, organism-based; details: salmonella enterica subsp. enterica serovar typhimurium; in short: as §1
Salmonella typhimurium [24] = experiment: Genotoxicity in Salmonella typhimurium TA100 assessed as increase in number of revertants at 1.25 mg/ml in presence of aroclor-1254-induced Sprague-Dawley rat liver S9 fraction by Ames-MPF assay relative to control; type: toxicity, organism-based; details: salmonella enterica subsp. enterica serovar typhimurium; in short: as §1
Salmonella typhimurium [25] = experiment: Genotoxicity in Salmonella typhimurium TA100 assessed as increase in number of revertants at 2.5 mg/ml in presence of aroclor-1254-induced Sprague-Dawley rat liver S9 fraction by Ames-MPF assay relative to control; type: toxicity, organism-based; details: salmonella enterica subsp. enterica serovar typhimurium; in short: as §1
Salmonella typhimurium [26] = experiment: Genotoxicity in Salmonella typhimurium TA100 assessed as increase in number of revertants at 5 mg/ml in presence of aroclor-1254-induced Sprague-Dawley rat liver S9 fraction by Ames-MPF assay relative to control; type: toxicity, organism-based; details: salmonella enterica subsp. enterica serovar typhimurium; in short: as §1
Salmonella typhimurium [27] = experiment: Genotoxicity in Salmonella typhimurium TA100 assessed as increase in number of revertants at 0.156 mg/ml in absence of aroclor-1254-induced Sprague-Dawley rat liver S9 fraction by Ames-MPF assay relative to control; type: toxicity, organism-based; details: salmonella enterica subsp. enterica serovar typhimurium; in short: as §1
Salmonella typhimurium [28] = experiment: Genotoxicity in Salmonella typhimurium TA100 assessed as increase in number of revertants at 0.3125 mg/ml in absence of aroclor-1254-induced Sprague-Dawley rat liver S9 fraction by Ames-MPF assay relative to control; type: toxicity, organism-based; details: salmonella enterica subsp. enterica serovar typhimurium; in short: as §1
Salmonella typhimurium [29] = experiment: Genotoxicity in Salmonella typhimurium TA100 assessed as increase in number of revertants at 0.625 mg/ml in absence of aroclor-1254-induced Sprague-Dawley rat liver S9 fraction by Ames-MPF assay relative to control; type: toxicity, organism-based; details: salmonella enterica subsp. enterica serovar typhimurium; in short: as §1
Salmonella typhimurium [30] = experiment: Genotoxicity in Salmonella typhimurium TA100 assessed as increase in number of revertants at 1.25 mg/ml in absence of aroclor-1254-induced Sprague-Dawley rat liver S9 fraction by Ames-MPF assay relative to control; type: toxicity, organism-based; details: salmonella enterica subsp. enterica serovar typhimurium; in short: as §1
Salmonella typhimurium [31] = experiment: Genotoxicity in Salmonella typhimurium TA100 assessed as increase in number of revertants at 2.5 mg/ml in absence of aroclor-1254-induced Sprague-Dawley rat liver S9 fraction by Ames-MPF assay relative to control; type: toxicity, organism-based; details: salmonella enterica subsp. enterica serovar typhimurium; in short: as §1
Salmonella typhimurium [32] = experiment: Genotoxicity in Salmonella typhimurium TA100 assessed as increase in number of revertants at 5 mg/ml in absence of aroclor-1254-induced Sprague-Dawley rat liver S9 fraction by Ames-MPF assay relative to control; type: toxicity, organism-based; details: salmonella enterica subsp. enterica serovar typhimurium; in short: as §1

Acetylcholinesterase (Electrophorus electricus), sequence (O42275 24-633 limits assumed): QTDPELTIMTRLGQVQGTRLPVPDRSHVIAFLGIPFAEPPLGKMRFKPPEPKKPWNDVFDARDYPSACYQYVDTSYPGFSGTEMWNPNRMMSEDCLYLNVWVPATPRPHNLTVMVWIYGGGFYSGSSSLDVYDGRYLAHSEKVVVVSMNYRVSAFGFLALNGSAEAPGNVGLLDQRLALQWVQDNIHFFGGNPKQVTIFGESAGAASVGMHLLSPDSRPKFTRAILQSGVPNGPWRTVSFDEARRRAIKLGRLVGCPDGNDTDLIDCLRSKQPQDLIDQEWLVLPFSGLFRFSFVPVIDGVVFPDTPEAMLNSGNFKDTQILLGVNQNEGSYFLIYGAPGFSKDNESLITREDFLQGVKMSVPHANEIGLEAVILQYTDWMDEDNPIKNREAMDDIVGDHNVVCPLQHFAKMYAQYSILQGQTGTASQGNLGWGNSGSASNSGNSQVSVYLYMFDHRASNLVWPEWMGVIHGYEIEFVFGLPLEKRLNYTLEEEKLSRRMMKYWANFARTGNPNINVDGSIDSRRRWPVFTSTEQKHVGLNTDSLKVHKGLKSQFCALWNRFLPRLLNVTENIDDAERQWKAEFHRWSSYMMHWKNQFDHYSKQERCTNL
T1 sequence (O42275 whole entry): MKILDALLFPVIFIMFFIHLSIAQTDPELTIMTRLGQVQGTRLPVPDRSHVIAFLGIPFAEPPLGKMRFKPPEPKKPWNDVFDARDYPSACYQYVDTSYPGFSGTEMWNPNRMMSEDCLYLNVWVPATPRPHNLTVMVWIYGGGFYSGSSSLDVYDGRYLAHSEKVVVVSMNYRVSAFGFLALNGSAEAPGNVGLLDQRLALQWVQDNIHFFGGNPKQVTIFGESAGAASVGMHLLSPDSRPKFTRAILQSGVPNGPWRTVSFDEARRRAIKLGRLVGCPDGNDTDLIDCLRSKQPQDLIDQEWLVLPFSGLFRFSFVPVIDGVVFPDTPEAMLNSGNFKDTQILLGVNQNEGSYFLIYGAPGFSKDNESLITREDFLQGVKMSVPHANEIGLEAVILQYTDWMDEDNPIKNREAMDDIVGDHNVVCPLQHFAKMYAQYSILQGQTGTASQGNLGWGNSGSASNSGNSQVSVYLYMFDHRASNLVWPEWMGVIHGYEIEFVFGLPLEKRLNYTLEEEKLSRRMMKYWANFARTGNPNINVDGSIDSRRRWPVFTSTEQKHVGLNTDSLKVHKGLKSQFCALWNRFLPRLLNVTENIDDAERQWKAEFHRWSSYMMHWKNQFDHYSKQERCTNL

SMILES	inhibition [1] [%]	inhibition [2] [%]	inhibition [3] [%]	inhibition [4] [%]	IC50 (Acetylcholinesterase [5]) [µM]	Ki (Acetylcholinesterase [6]) [µM]	IC50 at 24 h [7] [µM]	fold change (FC) (Salmonella typhimurium [9])	fold change (FC) (Salmonella typhimurium [10])	fold change (FC) (Salmonella typhimurium [11])	fold change (FC) (Salmonella typhimurium [12])	fold change (FC) (Salmonella typhimurium [13])	fold change (FC) (Salmonella typhimurium [14])	fold change (FC) (Salmonella typhimurium [15])	fold change (FC) (Salmonella typhimurium [16])	fold change (FC) (Salmonella typhimurium [17])	fold change (FC) (Salmonella typhimurium [18])	fold change (FC) (Salmonella typhimurium [19])	fold change (FC) (Salmonella typhimurium [20])	fold change (FC) (Salmonella typhimurium [21])	further results
COc1cc2nc(NC(=O)CN3CCN(CCN(C)C)CC3)sc2cc1OC	> 50	> 50	> 95	90	0.0462	0.11	> 1000	0.22	0.65	0.97	0.43	0	0	0.87	1.14	1.03	0.33	0.33	0.11	0.78	selectivity ratio [8]: 3; fold change (FC) (Salmonella typhimurium [22]): 0.55; fold change (FC) (Salmonella typhimurium [23]): 0.55; fold change (FC) (Salmonella typhimurium [24]): 1.09; fold change (FC) (Salmonella typhimurium [25]): 0.55; fold change (FC) (Salmonella typhimurium [26]): 0.47; fold change (FC) (Salmonella typhimurium [27]): 0.66; fold change (FC) (Salmonella typhimurium [28]): 0.49; fold change (FC) (Salmonella typhimurium [29]): 0.27; fold change (FC) (Salmonella typhimurium [30]): 0.27; fold change (FC) (Salmonella typhimurium [31]): 0; fold change (FC) (Salmonella typhimurium [32]): 0
COc1cc2nc(NC(=O)CN3CCN(Cc4ccc(C)cc4)CC3)sc2cc1OC	> 50	–	–	–	0.215	–	–	–	–	–	–	–	–	–	–	–	–	–	–	–	–
COc1cc2nc(NC(=O)CN3CCN(CCCN(C)C)CC3)sc2cc1OC	> 50	> 50	> 95	90	0.0576	0.25	100	0.28	1.4	0.56	0.84	1.02	1.49	0.94	0.47	1.04	0.52	1.15	0.89	0.98	fold change (FC) (Salmonella typhimurium [22]): 0.6; fold change (FC) (Salmonella typhimurium [23]): 0.53; fold change (FC) (Salmonella typhimurium [24]): 1.36; fold change (FC) (Salmonella typhimurium [25]): 1.36; fold change (FC) (Salmonella typhimurium [26]): 1.43; fold change (FC) (Salmonella typhimurium [27]): 0.79; fold change (FC) (Salmonella typhimurium [28]): 0.9; fold change (FC) (Salmonella typhimurium [29]): 0.69; fold change (FC) (Salmonella typhimurium [30]): 1.32; fold change (FC) (Salmonella typhimurium [31]): 0.32; fold change (FC) (Salmonella typhimurium [32]): 0.05
COc1ccc2nc(NC(=O)CN3CCN(Cc4ccc(F)cc4)CC3)sc2c1	> 50	–	–	–	0.244	–	–	–	–	–	–	–	–	–	–	–	–	–	–	–	–
